Data taken from paper PMC6460380 (Heliyon, 2019).
Structures can show the parent of a compound that is named as a salt.

Legend:
[1] = tested on: GST enzyme isolated from blueberry fruits (Vaccinium arctostaphylos L.); test: In vitro inhibition of purified blueberry fruit GST by pesticides; type: biochemical; conditions: for Ki: Lineweaver-Burk graphs, 1/V versus 1/[GSH]; for Ki / Inhibition type: GSH as substrate; for Inhibition type: from Lineweaver-Burk graphs; for IC50: from activity (%) - pesticide concentration graphs, minimum five concentrations
How it was run: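 GST purified from ripe berries (stored at -20 °C). The 1 mL assay used 0.1 M K-phosphate pH 7.0, CDNB (25 mM stock in ethanol) and GSH (20 mM stock). It was started with enzyme and absorbance was read for 3 min. Pesticides were tested at ≥5 concentrations against a no-pesticide control set as 100%. Ki and inhibition type came from 1/V versus 1/[GSH] plots.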

[2] = tested on: GST enzyme isolated from blueberry fruits (Vaccinium arctostaphylos L.); test: Kinetic studies of purified blueberry fruit GST with substrates CDNB and GSH; type: biochemical; conditions: CDNB 0.05-1.6 mM at fixed GSH 20 mM; GSH 0.05-1.6 mM at fixed CDNB 25 mM
How it was run: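 The enzyme was blueberry GST purified by Sephadex G-100 gel filtration then GSH-agarose affinity chromatography with GSH gradient elution. Reactions were 1 mL in 0.1 M K-phosphate buffer pH 7.0, with one substrate varied and the other held fixed. The reaction was started by rapid enzyme addition and absorbance was followed spectrophotometrically for 3 min.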

Row | Compound | Ki [1] [µM] | Inhibition type [1] | IC50 [1] [µM] | Inhibition of GST enzyme activity in vitro (in words) [1] | Vmax [2] [EU/ml]
1 | O=C(O)COc1ccc(Cl)cc1Cl [2,4 Dichlorophenoxy acetic acid] | 188 ± 85 | competitive | 460 | inhibited | 
2 | CC(=NC#N)N(C)Cc1ccc(Cl)nc1 [Acetamiprid, N - [(6-chloro-3-pyridyl)methyl] -N′-cyano-N-methyl-acetamidine] | 1560 ± 733 | competitive | 4100 | inhibited | 
3 | CC1(C)C(C=C(Cl)Cl)C1C(=O)OC(C#N)c1cccc(Oc2ccccc2)c1 (centres unmarked) [Cypermethrin, [Cyano-(3-phenoxyphenyl)methyl] 3-(2,2-dichloroethenyl) -2,2-dimethylcyclopropane-1-carboxylate] | 310 ± 88 |  | 320 | inhibited | 
4 | COP(=O)(OC)OC=C(Cl)Cl [Dichlorvos, 2,2-dichlorovinyl dimethyl phosphate] | 17.5 ± 5 |  | 24 | inhibited | 
5 | O=C(O)CNCP(=O)(O)O [Glifosat- izopropilamine salt, glyphosate isopropylamine salt] | 266 ± 100 | competitive | 160 | inhibited | 
6 | O=[N+]([O-])NC1=NCCN1Cc1ccc(Cl)nc1 [Imidacloprid, N-{1 - [(6-Chloro-3-pyridyl)methyl] -4,5-dihydroimidazol-2-yl} nitramide] | 630 ± 283 |  | 490 | inhibited | 
7 | (R) -2- [4- (6-chloro-1,3-benzoxazol-2-yloxy) phenoxy] propionic acid [Fenoxaprop-p-ethyl] | 133 | competitive | 230 | inhibited | 
8 | g-glu-cys-gly [GSH] |  |  |  |  | 0.048
